Numbered stars: 1 amine (or outer) side, 2 acyl side, 3 side chain; on linkers, the order of the positions; unused ones are H or OH. Bridge positions count the residues as written; N and C are the ends. Square brackets hold non-standard residues; d marks the D form. Peptide text beside a SMILES is read from it. * marks the point of attachment. Orn(4R-OH,5R-OCH2CH2NMe3+) = C[N+](C)(C)CCO[C@@H](N[*:3])[C@H](O)C[C@H](N[*:1])C(=O)[*:2]; pTerphenylCO(4''-OnC5H11) = CCCCCOc1ccc(-c2ccc(-c3ccc(C(=O)*)cc3)cc2)cc1; hTyr(3S-OH,4S-OH) = N[C@H](C(=O)O)[C@H](O)[C@@H](O)c1ccc(O)cc1; Pro(3S-OH,4S-Me) = C[C@H]1CN[C@H](C(=O)O)[C@H]1O; Hyp = O=C(O)[C@@H]1C[C@@H](O)CN1
Experiments:
[1] = Safety: treatment-emergent adverse events; type: in vivo, patients (adults); conditions: safety population
Procedure, shortened: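 Post-hoc pooled data from two randomised, double-blind, double-dummy trials. The safety population was adults in the ICU at randomisation who received ≥1 dose. Dosing was IV test compound weekly (400 mg Day 1, 200 mg Day 8, optional later 200 mg) or IV comparator echinocandin daily (70 mg Day 1, then 50 mg/day). TEAEs ran from dosing to follow-up, coded MedDRA 23.0, graded mild/moderate/severe, and summarised descriptively.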

[2] = cited from earlier work
[3] = ICU at randomisation, n=46 rezafungin, n=67 caspofungin
[4] = ICU at randomisation, number of events per severity

Structure (SMILES): CCCCCOc1ccc(-c2ccc(-c3ccc(C(=O)N[C@H]4C[C@@H](O)[C@@H](OCC[N+](C)(C)C)NC(=O)[C@@H]5[C@@H](O)[C@@H](C)CN5C(=O)[C@H]([C@@H](C)O)NC(=O)[C@H]([C@H](O)[C@@H](O)c5ccc(O)cc5)NC(=O)[C@@H]5C[C@@H](O)CN5C(=O)[C@H]([C@@H](C)O)NC4=O)cc3)cc2)cc1 [Rezafungin] ({pTerphenylCO(4''-OnC5H11)}-[Orn(4R-OH,5R-OCH2CH2NMe3+)]T[Hyp][hTyr(3S-OH,4S-OH)]T[Pro(3S-OH,4S-Me)]; lactam 1-C)
- TEAE: Abdominal abscess, patients [1, 3]: 1 (2.2) n (%)
- TEAE: Abdominal pain, patients [1, 3]: 4 (8.7) n (%)
- TEAE: Acidosis, patients [1, 3]: 1 (2.2) n (%)
- TEAE: Acute kidney injury, patients [1, 3]: 1 (2.2) n (%)
- TEAE: Anaemia, patients [1, 3]: 7 (15.2) n (%)
- TEAE: Atrial fibrillation, patients [1, 3]: 3 (6.5) n (%)
- TEAE: Bradycardia, patients [1, 3]: 1 (2.2) n (%)
- TEAE: Constipation, patients [1, 3]: 2 (4.3) n (%)
- TEAE: Decubitus ulcer, patients [1, 3]: 3 (6.5) n (%)
- TEAE: Deep vein thrombosis, patients [1, 3]: 1 (2.2) n (%)
- TEAE: Diarrhoea, patients [1, 3]: 7 (15.2) n (%)
- TEAE: Dyspnoea, patients [1, 3]: 0 (0) n (%)
- TEAE: Fluid overload, patients [1, 3]: 4 (8.7) n (%)
- TEAE: Hyperkalaemia, patients [1, 3]: 2 (4.3) n (%)
- TEAE: Hypertension, patients [1, 3]: 3 (6.5) n (%)
- TEAE: Hypokalaemia, patients [1, 3]: 4 (8.7) n (%)
- TEAE: Hypotension, patients [1, 3]: 3 (6.5) n (%)
- TEAE: Insomnia, patients [1, 3]: 4 (8.7) n (%)
- TEAE: Multiple organ dysfunction syndrome, patients [1, 3]: 3 (6.5) n (%)
- TEAE: Nausea, patients [1, 3]: 4 (8.7) n (%)
- TEAE: Peripheral oedema, patients [1, 3]: 3 (6.5) n (%)
- TEAE: Pleural effusion, patients [1, 3]: 0 (0) n (%)
- TEAE: Pneumonia, patients [1, 3]: 3 (6.5) n (%)
- TEAE: Pneumothorax, patients [1, 3]: 0 (0) n (%)
- TEAE: Pyrexia, patients [1, 3]: 2 (4.3) n (%)
- TEAE: Respiratory failure, patients [1, 3]: 0 (0) n (%)
- TEAE: Sepsis, patients [1, 3]: 5 (10.9) n (%)
- TEAE: Septic shock, patients [1, 3]: 6 (13.0) n (%)
- TEAE: Vomiting, patients [1, 3]: 7 (15.2) n (%)
- ≥ 1 TEAE [1, 3]: 41 (89.1) n (%)
- ≥ 1 TEAE leading to study/drug discontinuation [1, 3]: 8 (17.4) n (%)
- ≥ 1 serious TEAE [1, 3]: 28 (60.9) n (%)
- ≥ 1 study drug-related TEAE [1, 3]: 4 (8.7) n (%)
- ≥ 1 study drug-related TEAE leading to study/drug discontinuation [1, 3]: 0 (0) n (%)
- ≥ 1 study drug-related serious TEAE [1, 3]: 1 (2.2) n (%)
- TEAE: Abdominal abscess, event severity (n): mild/moderate/severe [1, 4]: 0/1/0
- TEAE: Abdominal pain, event severity (n): mild/moderate/severe [1, 4]: 1/2/1
- TEAE: Acidosis, event severity (n): mild/moderate/severe [1, 4]: 1/1/0
- TEAE: Acute kidney injury, event severity (n): mild/moderate/severe [1, 4]: 1/1/0
- TEAE: Anaemia, event severity (n): mild/moderate/severe [1, 4]: 2/4/1
- TEAE: Atrial fibrillation, event severity (n): mild/moderate/severe [1, 4]: 1/2/0
- TEAE: Bradycardia, event severity (n): mild/moderate/severe [1, 4]: 0/1/0
- TEAE: Constipation, event severity (n): mild/moderate/severe [1, 4]: 2/0/0
- TEAE: Decubitus ulcer, event severity (n): mild/moderate/severe [1, 4]: 2/1/0
- TEAE: Deep vein thrombosis, event severity (n): mild/moderate/severe [1, 4]: 1/0/0
- TEAE: Diarrhoea, event severity (n): mild/moderate/severe [1, 4]: 6/1/0
- TEAE: Dyspnoea, event severity (n): mild/moderate/severe [1, 4]: 0/0/0
- TEAE: Fluid overload, event severity (n): mild/moderate/severe [1, 4]: 0/3/1
- TEAE: Hyperkalaemia, event severity (n): mild/moderate/severe [1, 4]: 2/0/0
- TEAE: Hypertension, event severity (n): mild/moderate/severe [1, 4]: 2/1/0
- TEAE: Hypokalaemia, event severity (n): mild/moderate/severe [1, 4]: 3/1/0
- TEAE: Hypotension, event severity (n): mild/moderate/severe [1, 4]: 2/1/0
- TEAE: Insomnia, event severity (n): mild/moderate/severe [1, 4]: 3/1/0
- TEAE: Multiple organ dysfunction syndrome, event severity (n): mild/moderate/severe [1, 4]: 0/0/3
- TEAE: Nausea, event severity (n): mild/moderate/severe [1, 4]: 0/4/0
- TEAE: Peripheral oedema, event severity (n): mild/moderate/severe [1, 4]: 3/0/0
- TEAE: Pleural effusion, event severity (n): mild/moderate/severe [1, 4]: 0/0/0
- TEAE: Pneumonia, event severity (n): mild/moderate/severe [1, 4]: 0/0/3
- TEAE: Pneumothorax, event severity (n): mild/moderate/severe [1, 4]: 0/0/0
- TEAE: Pyrexia, event severity (n): mild/moderate/severe [1, 4]: 1/1/0
- TEAE: Respiratory failure, event severity (n): mild/moderate/severe [1, 4]: 0/0/0
- TEAE: Sepsis, event severity (n): mild/moderate/severe [1, 4]: 3/2/1
- TEAE: Septic shock, event severity (n): mild/moderate/severe [1, 4]: 0/1/5
- TEAE: Vomiting, event severity (n): mild/moderate/severe [1, 4]: 4/4/0
- Study drug-related serious TEAEs, events ([1]; each event n = 1): infusion-related reaction
- half-life [2]: 120 to 140 h

Reference: PMC11520665 (Critical Care, 2024)
